Test results as given in ChEMBL document CHEMBL1132199, “Carboxy-substituted cinnamides: a novel series of potent, orally active LTB4 receptor antagonists” (J Med Chem, 1999).

How the values were obtained:
Leukotriene B4 receptor [1] = biological target: T1, Leukotriene B4 receptor (Homo sapiens, UniProt Q9NPC1+Q15722); assay: In vitro leukotriene B4 receptor binding potency determined by displacement of [3H]- LTB4 from human neutrophils (PMNs)
How it was run: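 Intact human neutrophils from citrated venous blood (HESPAN sedimentation, Ficoll-Paque, hypotonic lysis), 3 × 10⁶ cells in HBSS with 0.5 nM [³H]LTB₄ and compound, 20 min at 0 °C. Bound label collected by filtration, filters washed with ice-cold HBSS, then scintillation-counted. Nonspecific binding taken with 300 nM LTB₄. Compound stocks 10 mM in DMSO, final DMSO 0.35%.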

Mus musculus [2] = assay: Inhibition of Arachidonic acid (AA)-induced ear edema was determined at dosing of 0.5 hr challenge; expressed as myeloperoxide activity (MPO) at 0.1 mg/kg; 21/15; assay type: functional
Leukotriene B4 receptor [3] = biological target: T1, Leukotriene B4 receptor; assay: LTB4 receptor antagonistic activity as inhibition of LTB4-induced [Ca2+] release from human PMNs; assay type: functional
How it was run: (§1)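 Human neutrophils from citrated venous blood (HESPAN sedimentation, centrifugal elutriation) loaded with 0.2 μM Fura-2 AM for 30 min at 37 °C, then held at 2 × 10⁶ cells/mL. Ca²⁺ and Mg²⁺ added back at 37 °C; compound given 40 s before 1 nM LTB₄; fluorescence change followed. Ki = IC50/(1 + [LTB₄]/EC50 of LTB₄). Final DMSO 0.35%.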

Mus musculus [4] = assay: Inhibition of Arachidonic acid (AA)-induced ear edema was determined at dosing of 17 hr challenge; expressed as myeloperoxide activity (MPO) at 10 mg/kg; 40/55; assay type: functional
Mus musculus [5] = assay: Inhibition of Arachidonic acid (AA)-induced ear edema was determined at dosing of 0.5 hr challenge; expressed as myeloperoxide activity (MPO) at 1 mg/kg; 24/24; assay type: functional
Mus musculus [6] = assay: Inhibition of Arachidonic acid (AA)-induced ear edema was determined at dosing of 17 hr challenge; expressed as myeloperoxide activity (MPO) at 3 mg/kg; 25/12; assay type: functional
Mus musculus [7] = assay: Inhibition of Arachidonic acid (AA)-induced ear edema was determined at dosing of 0.5 h challenge; expressed as myeloperoxide activity (MPO) at 3 mg/kg; 39/58; assay type: functional
Mus musculus [8] = assay: Inhibition of Arachidonic acid (AA)-induced ear edema was determined at dosing of 17 hr challenge; expressed as myeloperoxide activity (MPO) at 10 mg/kg; 1/1; assay type: functional
Mus musculus [9] = assay: Inhibition of Arachidonic acid (AA)-induced ear edema was determined at dosing of 17 hr challenge; expressed as myeloperoxide activity (MPO) at 10 mg/kg; 27/0; assay type: functional
Mus musculus [10] = assay: Inhibition of Arachidonic acid (AA)-induced ear edema was determined at dosing of 17 hr challenge; expressed as myeloperoxide activity (MPO) at 10 mg/kg; 59/67; assay type: functional
Mus musculus [11] = assay: Inhibition of Arachidonic acid (AA)-induced ear edema was determined at dosing of 0.5 hr challenge; expressed as myeloperoxide activity (MPO) at 3 mg/kg; 45/53; assay type: functional
Mus musculus [12] = assay: Inhibition of Arachidonic acid (AA)-induced ear edema was determined at dosing of 0.5 h challenge; expressed as myeloperoxide activity (MPO) at 1 mg/kg; 32/38; assay type: functional
Mus musculus [13] = assay: Inhibition of Arachidonic acid (AA)-induced ear edema was determined at dosing of 17 hr challenge; expressed as myeloperoxide activity (MPO) at 3 mg/kg; 44/53; assay type: functional
Mus musculus [14] = assay: Inhibition of Arachidonic acid (AA)-induced ear edema was determined at dosing of 17 hr challenge; expressed as myeloperoxide activity (MPO) at 10 mg/kg; 46/54; assay type: functional
Mus musculus [15] = assay: Inhibition of Arachidonic acid (AA)-induced ear edema was determined at dosing of 17 hr challenge; expressed as myeloperoxide activity (MPO) at 3 mg/kg; 34/15; assay type: functional
Mus musculus [16] = assay: Inhibition of Arachidonic acid (AA)-induced ear edema was determined at dosing of 0.5 hr challenge; expressed as myeloperoxide activity (MPO) at 3 mg/kg; 52/58; assay type: functional
Mus musculus [17] = assay: Inhibition of Arachidonic acid (AA)-induced ear edema was determined at dosing of 0.5 hr challenge; expressed as myeloperoxide activity (MPO) at 1 mg/kg; 26/32; assay type: functional
Mus musculus [18] = assay: Inhibition of Arachidonic acid (AA)-induced ear edema was determined at dosing of 17 hr challenge; expressed as myeloperoxide activity (MPO) at 10 mg/kg; 0/0; assay type: functional
Mus musculus [19] = assay: Inhibition of Arachidonic acid (AA)-induced ear edema was determined at dosing of 0.5 hr challenge; expressed as myeloperoxide activity (MPO) at 1 mg/kg; 50/67; assay type: functional
Mus musculus [20] = assay: Inhibition of Arachidonic acid (AA)-induced ear edema was determined at dosing of 0.5 hr challenge; expressed as myeloperoxide activity (MPO) at 3 mg/kg; 56/71; assay type: functional
Mus musculus [21] = assay: Inhibition of Arachidonic acid (AA)-induced ear edema was determined at dosing of 0.5 hr challenge; expressed as myeloperoxide activity (MPO) at 0.1 mg/kg; 41/49; assay type: functional
Mus musculus [22] = assay: Inhibition of Arachidonic acid (AA)-induced ear edema was determined at dosing of 17 hr challenge; expressed as myeloperoxide activity (MPO) at 10 mg/kg; 27/31; assay type: functional
Mus musculus [23] = assay: Inhibition of Arachidonic acid (AA)-induced ear edema was determined at dosing of 0.5 hr AA challenge; expressed as myeloperoxide activity (MPO) at 1 mg/kg; 14/0; assay type: functional
Mus musculus [24] = assay: Inhibition of Arachidonic acid (AA)-induced ear edema was determined at dosing of) 17 hr challenge; expressed as myeloperoxide activity (MPO) at 10 mg/kg; 33/2; assay type: functional
Mus musculus [25] = assay: Inhibition of Arachidonic acid (AA)-induced ear edema was determined at dosing of 17 hr challenge; expressed as myeloperoxide activity (MPO) at 10 mg/kg; 19/30; assay type: functional
[26] = biological target: Leukotriene B4 receptor 1 (Homo sapiens, UniProt Q15722); assay: Leukotriene B4 receptor antagonistic activity was measured by the inhibition of LTB4 induced [Ca2+] release from human PMNs; assay type: functional; how it was run: as §1
Leukotriene B4 receptor 1, sequence (Q15722 whole entry): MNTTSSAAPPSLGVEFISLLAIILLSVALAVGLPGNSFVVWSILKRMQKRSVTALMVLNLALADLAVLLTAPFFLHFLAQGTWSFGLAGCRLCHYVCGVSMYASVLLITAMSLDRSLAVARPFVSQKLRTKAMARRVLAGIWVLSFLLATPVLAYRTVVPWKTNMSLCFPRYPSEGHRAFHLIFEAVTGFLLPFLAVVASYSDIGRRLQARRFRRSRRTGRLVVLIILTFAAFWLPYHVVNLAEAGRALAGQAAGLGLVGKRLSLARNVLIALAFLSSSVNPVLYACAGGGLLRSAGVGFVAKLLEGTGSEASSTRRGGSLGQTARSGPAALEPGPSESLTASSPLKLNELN

Mus musculus [27] = assay: Inhibition of Arachidonic acid (AA)-induced ear edema was determined at dosing of 0.5 h challenge; expressed as myeloperoxide activity (MPO) at 1 mg/kg; 41/41; assay type: functional
Mus musculus [28] = assay: Inhibition of Arachidonic acid (AA)-induced ear edema was determined at dosing of 17 h challenge; expressed as myeloperoxide activity (MPO) at 10 mg/kg; 55/55; assay type: functional
Mus musculus [29] = assay: Inhibition of Arachidonic acid (AA)-induced ear edema was determined at dosing of 17 hr challenge; expressed as myeloperoxide activity (MPO) at 3 mg/kg; 29/26; assay type: functional

Row | Compound | IC50 (Leukotriene B4 receptor [1]) [nM] | Ki (Leukotriene B4 receptor [3]) [nM] | other results
1 | CCN(CC)C(=O)/C=C(\C)c1ccc(Oc2ccccc2)c(OCC(=O)O)c1 | 2400 |  | 
2 | CCN(CC)C(=O)CC(C)c1ccc(OC(C)c2ccccc2)cc1 (stereo not drawn) | 4300 |  | 
3 | CCN(CC)C(=O)/C=C(\C)c1ccc(OC(C)c2ccccc2)c(OCCC(=O)O)c1 (stereo not drawn) | 128 | 81 | Punch weight/MPO activity (Mus musculus [2]): 21; Punch weight/MPO activity (Mus musculus [4]): <40; Punch weight/MPO activity (Mus musculus [5]): <24; Punch weight/MPO activity (Mus musculus [6]): <25; Punch weight/MPO activity (Mus musculus [7]): <39
4 | CCN(CC)C(=O)/C=C(\C)c1ccc(SCc2ccccc2)c(OCC(=O)O)c1 | 34 | 26 | Punch weight/MPO activity (Mus musculus [8]): 1
5 | CCN(CC)C(=O)/C=C(\C)c1ccc(CCc2ccccc2)c(OCC(=O)O)c1 | 56 | 7.7 | Punch weight/MPO activity (Mus musculus [9]): 27
6 | CCN(CC)C(=O)/C=C(\C)c1ccc(OCc2c(F)cccc2F)c(CC(=O)O)c1 | 87 | 22 | Punch weight/MPO activity (Mus musculus [10]): <59; Punch weight/MPO activity (Mus musculus [11]): <45; Punch weight/MPO activity (Mus musculus [12]): <32; Punch weight/MPO activity (Mus musculus [13]): 44
7 | CCN(CC)C(=O)/C=C(\C)c1ccc(OCc2c(F)cccc2F)c(OCC(=O)O)c1 | 56 | 18 | Punch weight/MPO activity (Mus musculus [14]): <46; Punch weight/MPO activity (Mus musculus [15]): <34; Punch weight/MPO activity (Mus musculus [16]): <52; Punch weight/MPO activity (Mus musculus [17]): <26
8 | CCN(CC)C(=O)/C=C(\C)c1ccc(OCc2c(Cl)cccc2Cl)c(OCC(=O)O)c1 | 31 | 14 | Punch weight/MPO activity (Mus musculus [18]): 0
9 | CCN(CC)C(=O)/C=C(\C)c1ccc(OC(C)c2ccccc2)c(C(=O)O)c1 (stereo not drawn) | 884 |  | 
10 | CCN(CC)C(=O)/C=C(\C)c1ccc(OC(C)c2ccccc2)c(OCC(=O)O)c1 (stereo not drawn) | 50 | 9.1 | Punch weight/MPO activity (Mus musculus [19]): <50; Punch weight/MPO activity (Mus musculus [20]): <56; Punch weight/MPO activity (Mus musculus [21]): <41; Punch weight/MPO activity (Mus musculus [22]): <27
11 | CCN(CC)C(=O)/C=C(\C)c1ccc(OC(C)c2ccccc2)c(O)c1 (stereo not drawn) | 420 |  | 
12 | CCN(CC)C(=O)/C=C(\C)c1ccc(OC(c2ccccc2)c2ccccc2)c(OCC(=O)O)c1 | 64 | 5.2 | Punch weight/MPO activity (Mus musculus [23]): 14
13 | CCN(CC)C(=O)/C=C(\C)c1cc(OCC(=O)O)cc(OC(C)c2ccccc2)c1 (stereo not drawn) | 84 | 11.2 | 
14 | C/C(=C\C(=O)N1CCCCC1)c1ccc(OC(C)c2ccccc2)cc1 (stereo not drawn) | 5800 |  | 
15 | CCCN(CCC)C(=O)/C=C(\C)c1ccc(OC(C)c2ccccc2)cc1 (stereo not drawn) | 1400 |  | 
16 | CCN(CC)C(=O)/C=C(\C)c1ccc(OCc2ccccc2Cl)c(OCC(=O)O)c1 | 67 | 16 | Punch weight/MPO activity (Mus musculus [24]): <33
17 | CCN(CC)C(=O)/C=C(\C)c1ccc(-c2ccccc2)cc1 | > 10000 |  | 

Row | Compound | IC50 (Leukotriene B4 receptor [1]) [nM] | Ki (Leukotriene B4 receptor [3]) [nM] | other results
18 | CCN(CC)C(=O)/C=C(\C)c1ccc(OC(C)C)cc1 | > 10000 |  | 
19 | CCN(CC)C(=O)/C=C(\C)c1ccc(OCc2ccccc2F)c(OCC(=O)O)c1 | 119 | 27 | Punch weight/MPO activity (Mus musculus [25]): <19
20 | CCN(CC)C(=O)/C=C(\C)c1ccc(OCc2ccccc2)c(OCC(=O)O)c1 | 182 | 82 | 
21 | COc1ccc(C(=O)O)cc1NC(=O)/C=C(\C)c1ccc(OC(C)c2ccccc2)cc1 (stereo not drawn) | > 10000 |  | 
22 | CCN(CC)C(=O)/C=C(\C)c1ccc(OCc2ccccc2)cc1 | 7900 |  | 
23 | CCNC(=O)/C=C(\C)c1ccc(OC(C)c2ccccc2)cc1 (stereo not drawn) | 2000 |  | 
24 | CCN(CC)C(=O)/C=C(\C)c1ccc(OC(C)c2ccccc2)cc1OCC(=O)O (stereo not drawn) | 2225 |  | 
25 | CCN(CC)C(=O)/C=C(\C)c1ccc(OC(C)c2ccccc2)c(OCCCC(=O)O)c1 (stereo not drawn) | 216 |  | 
26 | CCN(CC)C(=O)/C=C(\C)c1ccc(OC(C)c2ccccc2)cc1 (stereo not drawn) | 744 |  | 
27 | CCN(CC)C(=O)/C=C(\C)c1ccc(O[C@H](C)c2ccccc2)c(CC(=O)O)c1 | 536 |  | 
28 | CCN(CC)C(=O)/C=C(\C)c1ccc(O[C@@H](C)c2ccccc2)c(CC(=O)O)c1 | 39 |  | 
29 | CCN(CC)C(=O)/C=C/c1ccc(OC(C)c2ccccc2)cc1 (stereo not drawn) | 1600 |  | 
30 | C/C(=C\C(=O)N(C)C)c1ccc(OC(C)c2ccccc2)cc1 (stereo not drawn) | 2100 |  | 
31 | CCN(CC)C(=O)/C=C(\C)c1ccc(OC(C)c2ccccc2)c(CCC(=O)O)c1 (stereo not drawn) | 48 |  | Ki [26]: 9.5 nM
32 | C/C(=C\C(=O)N(C(C)C)C(C)C)c1ccc(OC(C)c2ccccc2)cc1 (stereo not drawn) | 1100 |  | 
33 | CCN(CC)C(=O)/C=C(\C)c1ccc(OC(C)c2ccccc2)c(CC(=O)O)c1 (stereo not drawn) | 81 | 9.5 | Punch weight/MPO activity (Mus musculus [27]): <41; Punch weight/MPO activity (Mus musculus [28]): <55; Punch weight/MPO activity (Mus musculus [29]): <29
